The values that follow come from PMC4126877 (Molecular cancer therapeutics, 2014).

What is called IC50 is the midpoint of a concentration-inhibition curve.

“And” between values parts separate entries of the source, which are not always exact repeats. Identical values can stand only once. Like-named read-outs stand apart in the source and are kept apart here.

For one data set, the system named is DT40 hTDP1 cells. The format is cell-based. The following applies: 72 h.
Another data set addresses T1, recombinant human TDP2 (Homo sapiens, UniProt O95551).
T1 sequence (O95551 1-362): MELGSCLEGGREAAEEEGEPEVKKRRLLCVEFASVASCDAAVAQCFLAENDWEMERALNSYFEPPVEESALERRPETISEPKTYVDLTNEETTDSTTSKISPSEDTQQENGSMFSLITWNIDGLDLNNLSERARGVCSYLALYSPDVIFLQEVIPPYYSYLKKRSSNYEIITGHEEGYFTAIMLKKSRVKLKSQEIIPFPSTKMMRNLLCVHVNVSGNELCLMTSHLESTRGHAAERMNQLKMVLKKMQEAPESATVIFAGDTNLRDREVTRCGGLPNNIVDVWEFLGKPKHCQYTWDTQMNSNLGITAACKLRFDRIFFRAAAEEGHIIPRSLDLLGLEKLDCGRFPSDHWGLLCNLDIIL
The data set can be described thus: Recombinant TDP2 counter-screening assay. The format is biochemical. The following applies: for activity against TDP2 (in words): tested up to 111 µM. Put shortly:
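Counter-screen: 1 nM α32P-cordycepin-3′-labeled 18-mer single-stranded oligonucleotide incubated with 25 pM recombinant human TDP2, ± inhibitor, 15 min, room temperature. Reactions terminated and processed as the TDP1 gel assays: gel run, PhosphorImager exposure, densitometry.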
(In general: Counterscreens check selectivity or assay interference.)

The target of data set [1] is endogenous human TDP1 from whole cell extracts (DT40 hTDP1) (Homo sapiens, UniProt Q9NUW8). The experiment in a line: Whole cell extract. Format: biochemical.
In the next data set the target is recombinant TDP1 (Homo sapiens, UniProt Q9NUW8). The data set can be described thus: Recombinant TDP1 gel-based assay. Format: biochemical. Put shortly: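 Gel-based cleavage assay: 1 nM 5′-[32P]-labeled single-stranded oligonucleotide with a 3′-phosphotyrosine (N14Y) incubated with 10 pM recombinant TDP1, ± inhibitor, 15 min, room temperature. Parallel reactions in HTS buffer: 1X PBS pH 7.4, 80 mM KCl, 0.01% Tween-20. Gels dried, PhosphorImager-scanned, quantified by densitometry.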

Another data set relates to Chk2. The following applies: cited from earlier work.
[2] abbreviates: read-out: IC50 TDP1 REC, recombinant TDP1, WCE buffer.

Sequence of endogenous human TDP1 from whole cell extracts (DT40 hTDP1) (Q9NUW8 whole entry): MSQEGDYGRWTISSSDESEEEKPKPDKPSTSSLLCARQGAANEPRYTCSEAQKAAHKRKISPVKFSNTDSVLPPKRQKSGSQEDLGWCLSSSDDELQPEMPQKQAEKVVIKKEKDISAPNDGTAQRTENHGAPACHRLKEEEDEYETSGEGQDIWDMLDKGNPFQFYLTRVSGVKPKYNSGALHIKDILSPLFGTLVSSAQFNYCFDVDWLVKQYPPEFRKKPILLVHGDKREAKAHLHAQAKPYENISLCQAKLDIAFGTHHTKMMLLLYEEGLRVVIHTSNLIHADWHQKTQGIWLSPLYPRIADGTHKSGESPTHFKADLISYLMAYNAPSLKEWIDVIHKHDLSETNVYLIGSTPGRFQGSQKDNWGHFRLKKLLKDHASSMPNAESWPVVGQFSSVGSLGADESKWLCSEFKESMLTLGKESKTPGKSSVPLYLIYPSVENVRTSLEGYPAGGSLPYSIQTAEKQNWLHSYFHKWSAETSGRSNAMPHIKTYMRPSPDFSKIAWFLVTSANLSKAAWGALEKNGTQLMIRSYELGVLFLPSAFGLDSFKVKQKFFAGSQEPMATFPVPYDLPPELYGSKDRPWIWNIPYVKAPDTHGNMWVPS
Sequence of recombinant TDP1 (Q9NUW8 whole entry): as above

For the compound `Cc1ccc(Nc2nn3c(=O)c4ccccc4nc3s2)cc1C` [NCGC00183674], in the data set on DT40 hTDP1 cells, the cytotoxicity result is “did not exhibit any cytotoxicity” and the “synergistic effect in combination with CPT” value is on record as “no synergistic effect”. In addition, on recombinant human TDP2, the “selectivity for TDP1 versus TDP2” value was “higher selectivity for TDP1” and the “activity against TDP2 (in words)” value is given as “only marginal activity against TDP2 at 111 µM”. Besides, the IC50 at recombinant human TDP2 (read-out: IC50 TDP2 REC, recombinant TDP2) is greater than 111 µM. Besides, the IC50 in data set [1] (read-out: IC50 TDP1 WCE, WCE buffer) is 51 µM and 59 µM. On recombinant TDP1, the “inhibition of REC-TDP1 (in words)” value was “inhibited REC-TDP1 at low micromolar concentrations”. Further, the IC50 at recombinant TDP1 (setting [2]) is 12.1 ± 1.7 µM.

Turning to `O=c1c2ccccc2nc2sc(Nc3ccc4c(c3)CCC4)nn12` [NCGC00183964], the “reduction in potency, WCE buffer vs HTS buffer” value at recombinant TDP1 (REC-TDP1) was determined as 25 fold. The IC50 at recombinant TDP1 (setting [2]) is 81 µM.

Consider `O=C(O)c1ccc(-c2ccc(C=C3NC(=O)N(Cc4ccccc4F)C3=O)o2)cc1` [JLT048, 4-(5-[{[1-(2-fluorobenzyl)-2,5-dioxo-4-imidazolidinylidene]methyl]}-2furyl)benzoic acid], for which, in the data set on DT40 hTDP1 cells, the cytotoxicity entry is recorded as “did not exhibit any cytotoxicity” and the “synergistic effect in combination with CPT” value is on record as “no synergistic effect”. Moreover, on recombinant human TDP2, the IC50 came to 32 ± 10 µM and the “activity against TDP2 (in words)” value was “also inhibited TDP2, albeit with higher IC50 values”. For the same compound, in data set [1] (IC50 TDP1 WCE, WCE buffer), the concentration for half-maximal inhibition (IC50) was 115 µM and 148 µM. On recombinant TDP1, the IC50 is 7.7 ± 1.8 µM and the “inhibition of REC-TDP1 (in words)” value is given as “inhibited REC-TDP1 at low micromolar concentrations”.

As to `CN[C@@H]1C[C@H]2O[C@@](C)([C@@H]1OC)n1c3ccccc3c3c4c(c5c6ccccc6n2c5c31)C(=O)N[C@H]4O` [7-hydroxystaurosporine (UCN-01), 7-hydroxystaurosporine], in the data set with Chk2, the “inhibition of Chk2 purified from cell extract by immunoprecipitation” value is “found to inhibit” and the “inhibition of recombinant Chk2 enzyme” value was “ineffective”.
